Assay results as given in ChEMBL document CHEMBL4732185, “Synthesis, biological evaluation and structure-activity relationship of novel dichloroacetophenones targeting pyruvate dehydrogenase kinases with potent anticancer activity” (Eur J Med Chem, 2021).
The source made the active and inactive calls.

Columns and labels:
MCF7 = experiment: Antiproliferative activity against human MCF7 cells assessed as growth inhibition at 10 uM after 72 hrs by MTT assay relative to control; assay type: functional; conditions: read-out: GI
In short: (§1)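 Single-concentration MTT screen on MCF-7 and A549 cells grown in DMEM + 10% FBS. Cells at 3000–6000/well, cultured overnight, then given compound in buffer with 1% DMSO for 72 h. MTT (0.5 mg/mL) added for 4 h, formazan dissolved in DMSO, A570 read. Percent inhibition reported as the average ± S.D. of three independent measurements.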

A549 [1] = experiment: Antiproliferative activity against human A549 cells assessed as growth inhibition at 10 uM after 72 hrs by MTT assay relative to control; assay type: functional; conditions: read-out: GI; in short: as §1
A549 [2] = experiment: Antiproliferative activity against human A549 cells assessed as growth inhibition at 1 uM after 72 hrs by MTT assay relative to control; assay type: functional; conditions: read-out: GI; in short: as §1
Homo sapiens = organism: Homo sapiens; experiment: Inhibition of PDK (unknown origin) using RYHGHSMSDP as substrate at 1 uM after 30 mins by Kinase-Glo luminescent assay
SH-SY5Y = experiment: Antiproliferative activity against human SHSY-5Y cells assessed as growth inhibition after 72 hrs by MTT assay; assay type: functional, cell-based; conditions: Homo sapiens, SH-SY5Y, 72 h; read-out: IC50
In short: (§2)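 MTT viability assay. Cancer lines seeded at 3000–6000 cells/well and L02 at 7000 cells/well, cultured overnight, then exposed to a full dose range for 72 h. MTT (0.5 mg/mL) added for 4 h, supernatant removed, formazan dissolved in DMSO, absorbance read at 570 nm. IC50 taken as the mean of three independent experiments. Cells grown in DMEM + 10% FBS, 37 °C, 5% CO2.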

PC-3 = experiment: Antiproliferative activity against human PC3 cells assessed as growth inhibition after 72 hrs by MTT assay; assay type: functional, cell-based; conditions: Homo sapiens, PC-3, 72 h; read-out: IC50; in short: as §2
L02 = experiment: Cytotoxicity against human L02 cells assessed as reduction in cell viability after 72 hrs by MTT assay; assay type: cell-based; conditions: Homo sapiens, L02, 72 h; read-out: IC50; in short: as §2
[3] = target: [Pyruvate dehydrogenase (acetyl-transferring)] kinase isozyme 3, mitochondrial (Homo sapiens, UniProt Q15120); experiment: Binding affinity to PDK3 (unknown origin) by isothermal titration calorimetry
In short: (§3)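 Isothermal titration calorimetry at 25 °C. Compound dissolved in DMSO, diluted to 100 µM in buffer and placed in the titration syringe; 250 µL of PDK protein solution in the reaction cell. Titrant added in 2.5 µL increments per injection.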

[4] = target: [Pyruvate dehydrogenase (acetyl-transferring)] kinase isozyme 4, mitochondrial (Homo sapiens, UniProt Q16654); experiment: Binding affinity to PDK4 (unknown origin) by isothermal titration calorimetry; in short: as §3
A-375 [5] = experiment: Induction of apoptosis in human A375 cells assessed as early apoptotic cells at 1 uM after 36 hrs by annexinV-FITC/propidium iodide staining based flow cytometric analysis (reference value: 3.2%); assay type: functional
A-375 [6] = experiment: Induction of apoptosis in human A375 cells assessed as necrotic cells at 1 uM after 36 hrs by annexinV-FITC/propidium iodide staining based flow cytometric analysis (reference value: 1.63%); assay type: functional
A-375 [7] = experiment: Induction of apoptosis in human A375 cells assessed as viable cells at 2.5 uM after 36 hrs by annexinV-FITC/propidium iodide staining based flow cytometric analysis (reference value: 94.15%); assay type: functional; conditions: read-out: Activity
A-375 [8] = experiment: Induction of apoptosis in human A375 cells assessed as late apoptotic cells at 2.5 uM after 36 hrs by annexinV-FITC/propidium iodide staining based flow cytometric analysis (reference value: 1.02%); assay type: functional
A-375 [9] = experiment: Induction of apoptosis in human A375 cells assessed as viable cells at 5 uM after 36 hrs by annexinV-FITC/propidium iodide staining based flow cytometric analysis (reference value: 94.15%); assay type: functional; conditions: read-out: Activity
A-375 [10] = experiment: Induction of apoptosis in human A375 cells assessed as late apoptotic cells at 5 uM after 36 hrs by annexinV-FITC/propidium iodide staining based flow cytometric analysis (reference value: 1.02%); assay type: functional
A-375 [11] = experiment: Induction of apoptosis in human A375 cells assessed as necrotic cells at 5 uM after 36 hrs by annexinV-FITC/propidium iodide staining based flow cytometric analysis (reference value: 1.63%); assay type: functional
A-375 [12] = experiment: Induction of apoptosis in human A375 cells assessed as early apoptotic cells at 5 uM after 24 hrs by annexinV-FITC/propidium iodide staining based flow cytometric analysis (reference value: 0.87%); assay type: functional
A-375 [13] = experiment: Induction of apoptosis in human A375 cells assessed as late apoptotic cells at 5 uM after 24 hrs by annexinV-FITC/propidium iodide staining based flow cytometric analysis (reference value: 0.63%); assay type: functional
A-375 [14] = experiment: Induction of cell cycle arrest in human A375 cells assessed as accumulation at G1 phase at 1 uM after 24 hrs by propidium iodide staining based flow cytometric analysis (reference value: 52.65%); assay type: functional
A-375 [15] = experiment: Induction of cell cycle arrest in human A375 cells assessed as accumulation at G2 phase at 2.5 uM after 24 hrs by propidium iodide staining based flow cytometric analysis (reference value: 10.02%); assay type: functional
A-375 [16] = experiment: Induction of cell cycle arrest in human A375 cells assessed as accumulation at G1 phase at 5 uM after 24 hrs by propidium iodide staining based flow cytometric analysis (reference value: 52.65%); assay type: functional
A-375 [17] = experiment: Induction of cell cycle arrest in human A375 cells assessed as accumulation at S phase at 5 uM after 24 hrs by propidium iodide staining based flow cytometric analysis (reference value: 37.33%); assay type: functional
A-375 [18] = experiment: Induction of cell cycle arrest in human A375 cells assessed as accumulation at G2 phase at 5 uM after 24 hrs by propidium iodide staining based flow cytometric analysis (reference value: 10.02%); assay type: functional
A-375 [19] = experiment: Induction of cell cycle arrest in human A375 cells assessed as accumulation at G1 phase after 24 hrs by propidium iodide staining based flow cytometric analysis; assay type: functional; conditions: dose 1-5 µM
A-375 [20] = experiment: Inhibition of cell migration in human A375 cells at 0.5 to 2 uM after 24 hrs by wound healing assay; assay type: functional, cell-based; conditions: dose 0.5-2 µM
In short: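 A375 monolayer scratched and treated for 24 h, imaged at ×100. Closure ratio (%) = (start scratched area − after scratched area)/start scratched area, compared with control. P < 0.05 versus control considered significant.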

A-375 [21] = experiment: Inhibition of PDK in human A375 cells assessed as increase in oxygen consumption rate after 4 hrs by XFe cell Mito stress test assay; assay type: cell-based; conditions: dose 2.5-5 µM
In short: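 A375 cells attached, then given an extra 100 µL growth medium and incubated 24 h. Treated 4 h, then rinsed twice with pre-warmed XFe base medium. OCR measured as in a previous report.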

A-375 [22] = experiment: Antitumour activity against human A375 cells xenografted with mouse assessed as tumour growth inhibition at 5 mg/kg, im administered once per three days for 21 days; assay type: functional, organism-based; conditions: time 21.0 day
In short: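 Xenograft model. A375 cells harvested at 80% confluence with trypsin/EDTA, resuspended in serum-free DMEM and injected subcutaneously into the right flank of mice. Once tumours were visible (about 7 days), mice were randomised to vehicle or 5 mg/kg groups, n = 4, dosed by intramuscular injection once every three days. Tumour growth and body weight followed; tumours harvested and weighed at 21 days.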

[Pyruvate dehydrogenase (acetyl-transferring)] kinase isozyme 3, mitochondrial, sequence (Q15120 whole entry): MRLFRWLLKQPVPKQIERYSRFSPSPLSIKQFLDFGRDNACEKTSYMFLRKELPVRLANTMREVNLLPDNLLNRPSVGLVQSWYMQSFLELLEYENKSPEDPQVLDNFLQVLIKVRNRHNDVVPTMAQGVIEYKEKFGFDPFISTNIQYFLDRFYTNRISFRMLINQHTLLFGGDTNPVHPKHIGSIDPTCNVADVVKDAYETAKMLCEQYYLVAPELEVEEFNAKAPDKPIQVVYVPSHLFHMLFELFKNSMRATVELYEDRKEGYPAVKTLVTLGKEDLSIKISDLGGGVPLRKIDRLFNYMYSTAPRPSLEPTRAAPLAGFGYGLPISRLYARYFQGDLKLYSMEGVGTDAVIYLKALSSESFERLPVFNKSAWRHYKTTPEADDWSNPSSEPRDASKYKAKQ
[Pyruvate dehydrogenase (acetyl-transferring)] kinase isozyme 4, mitochondrial, sequence (Q16654 whole entry): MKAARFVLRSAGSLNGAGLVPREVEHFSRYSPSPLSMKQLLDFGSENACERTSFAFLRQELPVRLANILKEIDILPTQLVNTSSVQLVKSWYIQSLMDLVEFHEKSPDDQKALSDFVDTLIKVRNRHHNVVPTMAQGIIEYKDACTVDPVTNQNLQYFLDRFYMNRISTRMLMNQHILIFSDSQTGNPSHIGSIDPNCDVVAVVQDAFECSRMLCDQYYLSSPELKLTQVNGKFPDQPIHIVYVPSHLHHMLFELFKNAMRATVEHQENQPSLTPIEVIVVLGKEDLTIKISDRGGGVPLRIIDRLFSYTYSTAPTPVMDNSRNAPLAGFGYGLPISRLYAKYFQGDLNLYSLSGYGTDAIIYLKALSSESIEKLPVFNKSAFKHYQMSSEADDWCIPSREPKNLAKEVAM

Structure (SMILES): CC(C)(CO)c1ccc(Nc2ccc(C(=O)C(Cl)Cl)cc2[N+](=O)[O-])cc1
- inhibition of growth at 10 µM (MCF7): 95.3%
- inhibition of growth at 10 µM (A549 [1]): 98.6%
- inhibition of growth at 1 µM (A549 [2]): 29.4%
- inhibition (Homo sapiens): 98.7%
- IC50 (SH-SY5Y): 1700 nM
- IC50 (PC-3): 3.8 µM
- IC50 (L02): 14.4 µM
- Kd [3]: 7.8 µM
- Kd [4]: 9.2 µM
- Activity (A-375 [5]): 6.64%
- Activity (A-375 [6]): 4.06%
- viability at 2.5 µM (A-375 [7]): 68.9%
- Activity (A-375 [8]): 22.3%
- viability at 5 µM (A-375 [9]): 44.5%
- Activity (A-375 [10]): 38.81%
- Activity (A-375 [11]): 4.21%
- Activity (A-375 [12]): 6.47%
- Activity (A-375 [13]): 19.11%
- Activity (A-375 [14]): 55.72%
- Activity (A-375 [15]): 8.5%
- Activity (A-375 [16]): 66.86%
- Activity (A-375 [17]): 27.43%
- Activity (A-375 [18]): 5.71%
- Activity (A-375 [19]): Dose-dependent effect
- inhibition (A-375 [20]): Active
- inhibition (A-375 [21]): Dose-dependent effect
- Activity (A-375 [22]): Active
